# UBC9 SUMO inh: SUMOylation inhibition. P63279. HTRF SUMOylation assay, SAE1/SAE2 + UBC9, in vitro. inhibition, % at 35 µM. 290,000 compounds, 0.36% hits. AID 2006; in the data active means inhibition above about 50%, passing the limit was not always enough
# PREPL inhibitor: human PREPL enzyme inhibition; recombinant PREPL, fluorescence polarization activity-based probe; inhibition, % at 5.96 µM; 320,000 compounds, 0.68% hits; AID 2751; in the data active means inhibition above about 43%;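 further: 0% = enzyme with DMSO and 100% = wells lacking enzyme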
# Target sequence (Q4J6C6 whole entry, looked up): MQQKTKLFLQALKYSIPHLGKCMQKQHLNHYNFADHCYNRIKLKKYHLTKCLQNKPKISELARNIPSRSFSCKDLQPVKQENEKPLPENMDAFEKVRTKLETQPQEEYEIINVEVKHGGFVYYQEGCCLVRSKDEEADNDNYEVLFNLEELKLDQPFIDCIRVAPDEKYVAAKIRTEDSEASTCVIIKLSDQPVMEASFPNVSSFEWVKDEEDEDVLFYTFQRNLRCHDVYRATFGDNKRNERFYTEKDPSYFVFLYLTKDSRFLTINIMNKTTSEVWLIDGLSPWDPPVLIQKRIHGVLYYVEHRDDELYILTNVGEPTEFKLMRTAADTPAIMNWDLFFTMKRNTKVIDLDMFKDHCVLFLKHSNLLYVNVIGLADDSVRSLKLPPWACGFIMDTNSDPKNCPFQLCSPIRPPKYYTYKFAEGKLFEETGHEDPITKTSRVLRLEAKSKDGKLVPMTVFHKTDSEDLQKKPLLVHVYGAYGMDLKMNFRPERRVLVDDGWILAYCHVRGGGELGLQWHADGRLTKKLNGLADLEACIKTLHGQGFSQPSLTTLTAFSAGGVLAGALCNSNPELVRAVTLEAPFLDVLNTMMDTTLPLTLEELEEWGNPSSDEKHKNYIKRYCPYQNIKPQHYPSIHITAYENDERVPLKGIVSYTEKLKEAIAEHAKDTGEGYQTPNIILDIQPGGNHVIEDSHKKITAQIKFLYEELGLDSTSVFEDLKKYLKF
# UBC13 polyUb: blocks human UBC13 polyubiquitin chain formation; P61088; TR-FRET; inhibition, % at 20 µM; 330,000 compounds, 0.47% hits; AID 485273; in the data active means inhibition above about 45%, passing the limit was not always enough
# Rin1-Abl PPI inh: blocks binding of human Rin1 to Abl; P00519+Q13671; TR-FRET Rin1/Abl binding, biochemical; inhibition, % at 7.35 µM; 360,000 compounds, 0.4% hits; AID 588664; in the data active means inhibition above about 5%, passing the limit was not always enough
# ALR inh: inhibitors of human sulfhydryl oxidase ALR; purified ALR, DTT oxidation, H2O2 HRP-luminol luminescence; inhibition, % (concentration not given with the values); 290,000 compounds, 3.8% hits; AID 485317;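 active means mean replicate inhibition above about 79%, with every replicate also reaching it, limit read from the data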
# RBBP9 inh: blocks human serine hydrolase RBBP9 | inhibition, % at 7.94 µM | recombinant RBBP9, FP-Rh probe fluorescence polarization | 220,000 compounds, 0.2% hits | O75884;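 active means inhibition above the campaign mean of all tested compounds plus 3 SD, cut at about 14% in these data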;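 further: plate controls were DMSO wells with RBBP9 for no effect and wells lacking RBBP9 protein for full effect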
#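 Assay system: recombinant human RBBP9; Reagent: Serine-hydrolase probe FP-Rh, 375 nM pre-mixing; Doses: 7.94 µM single dose, 0.794% DMSO; Incubation: 30 min then 45 min, 25 °C; Detection: fluorescence polarization (mP), excitation 525 nm, emission 598 nm; Evaluation: percent inhibition from mP, scaled between DMSO and no-protein wells.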
# Active calls of the source: *; · = no result given. Shown are actives, neighbours in structure and some others; about 4.3% of the full set was active somewhere.
SMILES,UBC9 SUMO inh,PREPL inhibitor,UBC13 polyUb,Rin1-Abl PPI inh,ALR inh,RBBP9 inh
CC(=O)Oc1ccc(/C(C)=N/N2CCN(Cc3ccc(C)cc3)CC2)cc1,0.3,-2.5,0.7,-2.1,5.0,·
Cc1ccc(-n2c(N)c(C(=O)Nc3c(C)n(C)n(-c4ccccc4)c3=O)c3nc4ccccc4nc32)cc1C,25.0,43.2*,-17.5,·,·,-13.2
CC(C)(C)c1ccc(C(CC(=O)O)NC(=O)Cc2ccc(Cl)cc2)cc1 (stereo unspecified),6.2,-2.3,-1.4,3.3,6.5,·
CCCCc1ccc(NC(=O)CSc2nc(=O)n(CCN(CC)CC)c3c2CCC3)cc1,·,-9.8,10.7,2.9,-389.5,·
CC(=O)Nc1ccc(S(=O)(=O)N(C)CC(=O)OC(C)C(=O)NC2CCCCC2)cc1 (stereo unspecified),·,6.5,0.7,-3.4,1.8,·
CC1CCCC(CC(N)=O)CC1 (stereo unspecified),·,·,·,4.4,·,·
N#CC1=C(N)N(c2ccccc2)C(c2ccco2)C1(C#N)C#N (stereo unspecified),-17.7,18.6,14.7,1.9,93.7*,-8.6
S=c1[nH]nc(Cc2ccccc2)n1-c1ccccc1,-15.6,-5.2,-16.2,-4.9,86.8*,-7.0
COc1cc(/C=C2\C(=O)ON=C2c2ccc(Cl)cc2)ccc1O,·,2.5,-52.8,·,61.7,·
O=C(NCc1cccs1)C(=O)NCC(c1ccco1)N1CCN(c2ccccc2)CC1 (stereo unspecified),-2.9,-49.0,-0.8,-0.7,97.8*,5.1
O=C(NC(c1ccccc1)c1ccsc1)C1CCN(Cc2ccc(Oc3ccccc3)cc2)CC1 (stereo unspecified),·,·,·,3.0,·,·
Cc1ccc(NC(=O)c2ccc(=O)[nH]n2)cc1S(=O)(=O)Nc1ccc(SC(F)F)cc1,·,-2.8,-7.0,4.6,98.7*,·
O=C(N/N=C/c1ccc(O)cc1)c1csc2c1CCCC2,-3.2,5.6,-10.1,-0.4,98.7*,-6.7
COc1cccc2cc(C(=O)NCCN3CCOCC3)c(=O)oc12,27.2,-7.6,7.7,-0.1,-0.1,·
N#C/C(=N\Nc1ccc(Cl)cc1)C(=N)N1CCCCCC1,18.5,8.5,-2.8,3.3,·,-7.4
CCOCCCn1c(-c2ccc(Cl)cc2)n[nH]c1=S,7.1,3.4,10.2,-4.1,22.5,-3.8
Cc1ccc(F)c(S(=O)(=O)NC(=O)C2(C)CCN2C(=O)c2cccc3ccccc23)c1 (stereo unspecified),·,·,·,-0.1,·,·
C=CCNC(=O)c1onc(CSc2cccc(OCC)c2)c1C(=O)O,1.1,-3.3,-7.3,0.5,94.3*,-4.9
COc1ccc(NC(=O)N2CCN(c3ccc([N+](=O)[O-])cc3)CC2)cc1,8.8,30.1,-3.3,-0.5,-13.1,-8.9
CCOc1ccc(C(C(=O)NCC2CCCO2)N(Cc2cccnc2)C(=O)c2snc(C(N)=O)c2N)cc1 (stereo unspecified),1.0,·,7.7,1.9,·,·
COc1cc(N/N=C(\C)c2ccc(O)c(C)c2)nc(-c2ccccc2)n1,-1.4,3.6,14.7,3.6,9.5,-2.8
Cc1[nH]c2ccc(C(=O)N3CCCC3)cc2c1C,18.6,-1.1,-4.0,5.2,90.4*,·
CCOC(=O)CSc1nnc(C)c(=O)[nH]1,-4.4,5.0,-10.0,0.5,0.8,-3.1
Cn1nccc1NC(=O)Nc1ccccc1,28.3,1.6,-3.0,5.1,·,·
COc1ccc(/C=C2\SC(=O)N(CC(=O)NNC(=O)c3ccccc3O)C2=O)cc1,56.3*,0.8,-19.1,-2.2,5.6,-7.4
SMILES,UBC9 SUMO inh,PREPL inhibitor,UBC13 polyUb,Rin1-Abl PPI inh,ALR inh,RBBP9 inh
CC1(C)CC(=O)c2cnn(-c3nc4ccccc4[nH]3)c2C1,30.2,17.4,0.7,-2.6,93.7*,-6.7
CC(=O)Nc1ccc(SCC(=O)Nc2cc(C)on2)cc1,-24.6,5.4,6.9,-4.6,99.2*,-1.2
CC(=O)Nc1ccc(SCC(=O)NC(=O)c2ccccc2Br)cc1,·,-1.0,10.0,-0.8,98.4*,·
COc1ccc(CCNC(=O)C(=O)NCC2OCCN2S(=O)(=O)c2ccc(Cl)cc2)cc1OC (stereo unspecified),11.7,-0.2,1.4,1.6,·,·
O=C(CSc1nnc(CNC(=O)c2c(F)cccc2F)o1)Nc1ccc2c(c1)OCCO2,6.0,0.4,3.2,-2.6,98.3*,·
COc1ccccc1CN1C(=O)c2ccccc2C1C(=O)NC1CCC(C)CC1 (stereo unspecified),9.6,-7.4,-17.0,-3.0,82.0*,-4.2
O=c1c2ccccc2oc2ccc(NCCCN3CCOCC3)cc12,7.3,8.3,-13.0,-9.9,5.6,·
CS(=O)(=O)C1=NSC2=NC(=O)/C(=C\c3ccc(-c4ccccc4)o3)C(=N)N21,-4.7,-6.3,·,·,97.1*,-1.6
CCN1CCCc2cc(CN(CCN3CCOCC3)C(=S)Nc3ccc(OC)c(OC)c3)ccc21,-10.7,21.1,1.9,-2.4,92.2*,9.0
COc1ccc(OC)c(NC(=O)CCC(=O)Oc2ccc(C)cc2)c1,-22.6,-4.9,8.3,0.6,·,·
CCCOc1cccc(C(=O)NC(=S)Nc2ccccc2)c1,-1.1,4.0,8.1,1.1,-3.2,-3.6
COc1ccc(NC2C=CS(=O)(=O)C2)c(OC)c1 (stereo unspecified),5.3,18.9,-5.2,1.2,84.9*,-5.9
CC1(C)CC(=O)C2=C(C1)Nc1ccccc1NC2c1ccc(F)c(F)c1 (stereo unspecified),12.6,4.4,-7.7,1.5,98.7*,·
COc1cccc(N2CCN(c3ccc4nnc(CCC(=O)Nc5ccccc5OC)n4n3)CC2)c1,·,32.3,2.1,0.2,80.3*,·
Oc1ccc(NC(=S)Nc2ccc(O)cc2)cc1,76.1,13.1,2.7,1.4,99.3*,6.5
O=C1/C(=C\c2ccco2)SC(=S)N1C1CCS(=O)(=O)C1 (stereo unspecified),61.4,-1.5,-11.6,-1.8,-15.0,8.4
COc1ccc(Br)cc1/C=c1\sc2nc(-c3ccco3)nn2c1=O,51.8*,-0.4,24.5,0.5,4.1,·
O=C(O)c1ccc(CNC(=O)c2ccc3c(c2)C(=O)N(Cc2cccnc2)C3=O)cc1,19.0,·,-8.4,2.8,-5.0,·
O=C(O)c1cccc2c(-c3ccccc3)c(-c3ccccc3)[nH]c12,42.9,-0.6,19.8,-3.6,98.2*,-1.4
Cc1ccc(-n2cccc2/C=C2/C(=N)N3C(=NC2=O)SN=C3S(C)(=O)=O)cc1,31.8,-2.4,-21.8,0.0,97.8*,-12.1
Cc1ccccc1CN1CCN(CC(=O)NCc2ccccc2)CC1,9.1,5.8,2.4,-4.2,-29.9,·
CC(C)N1CCN(Cc2ccc(Sc3nncn3C)o2)CC1CCO (stereo unspecified),24.6,-5.9,0.7,-1.6,-0.3,-12.3
OC(c1ccccc1)c1nc(-c2cc(F)cc(F)c2)cs1 (stereo unspecified),·,·,·,-4.1,·,·
COc1cc(C(=O)OCCN2CCOCC2)ccc1O,27.9,-1.9,1.7,0.2,96.4*,-2.9
COc1ccc(/C=N/Nc2cc(C)nc3ccccc23)cc1,-1.3,42.2,16.6,-13.3,55.9,·
CCNc1c(N)c(=O)oc2ccccc12,9.3,3.0,-4.2,-3.3,60.4,-5.8
